Legend:
[1] = target: T1, Broad substrate specificity ATP-binding cassette transporter ABCG2 (Homo sapiens, UniProt Q9UNQ0); assay: Inhibition of human ABCG2 expressed in MDCK2 cells co-expressing GFP preincubated for 30 mins followed by Hoechst 33342 addition and measured every 60 sec for 120 mins by fluorescence assay; format: cell-based, MDCK-II
T1 sequence (Q9UNQ0 whole entry): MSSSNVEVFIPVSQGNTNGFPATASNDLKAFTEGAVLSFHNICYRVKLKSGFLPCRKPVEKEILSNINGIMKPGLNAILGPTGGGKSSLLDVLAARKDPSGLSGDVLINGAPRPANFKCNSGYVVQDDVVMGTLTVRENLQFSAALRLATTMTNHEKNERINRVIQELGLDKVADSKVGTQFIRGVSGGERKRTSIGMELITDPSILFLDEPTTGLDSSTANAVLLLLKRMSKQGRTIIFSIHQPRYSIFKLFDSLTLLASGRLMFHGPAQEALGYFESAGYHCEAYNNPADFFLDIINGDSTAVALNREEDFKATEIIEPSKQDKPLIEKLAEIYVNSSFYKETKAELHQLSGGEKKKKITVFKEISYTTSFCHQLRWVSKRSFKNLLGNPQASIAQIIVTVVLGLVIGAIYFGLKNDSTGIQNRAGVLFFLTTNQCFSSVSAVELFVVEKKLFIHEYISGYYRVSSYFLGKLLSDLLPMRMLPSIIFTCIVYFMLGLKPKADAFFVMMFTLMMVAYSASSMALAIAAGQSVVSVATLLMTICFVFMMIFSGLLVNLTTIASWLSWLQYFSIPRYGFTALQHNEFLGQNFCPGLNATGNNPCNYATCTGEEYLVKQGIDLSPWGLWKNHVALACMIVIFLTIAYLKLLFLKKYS
Outline: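 MDCK II cells transfected with human ABCG2 cDNA C-terminally fused to GFP. Hoechst 33342 added at 1 µM final. Fluorescence (ex 355, em 460 nm) read every 60 s for 120 min. Steady-state means vs log concentration fitted by 3- or 4-parameter logistic to give IC50.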

ABCG2 [2] = target: T2, ABCG2 (Homo sapiens, UniProt Q9UNQ0); assay: Inhibition of human ABCG2 expressed in MDCK2 cells co-expressing GFP preincubated for 30 mins followed by Hoechst 33342 addition and measured every 60 sec for 120 mins by fluorescence assay relative to control; format: cell-based, MDCK-II; settings: probe Hoechst 33342, read-out: Imax
T2 sequence (Q9UNQ0 whole entry): T1 sequence (Q9UNQ0 whole entry)
Outline: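 MDCK II cells transfected with human ABCG2 cDNA C-terminally fused to GFP. Steady-state means vs log concentration fitted by 3- or 4-parameter logistic to give IC50.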

[3] = target: T1, Broad substrate specificity ATP-binding cassette transporter ABCG2; assay: Inhibition of human ABCG2 expressed in MDCK2 cells co-expressing GFP preincubated for 15 mins followed by pheophorbideA addition and measured after 2 hrs by flow cytometric analysis; format: cell-based, MDCK-II
Outline: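 Pheophorbide A added to 0.5 µM final and incubated 2 h. Read by flow cytometry (ex 488, em 695/50 nm); GFP expression checked at 525/30 nm. IC50 from 3- or 4-parameter logistic fit.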

ABCG2 [4] = target: T2, ABCG2; assay: Inhibition of human ABCG2 expressed in MDCK2 cells co-expressing GFP preincubated for 15 mins followed by pheophorbideA addition and measured after 2 hrs by flow cytometric analysis relative to control; format: cell-based, MDCK-II; settings: probe pheophorbide A, read-out: Imax
[5] = Growth inhibition of MDCK2 cells over expressing human ABCG2 after 72 hrs by MTT assay; format: ADME, cell-based, Canis lupus familiaris, MDCK-II; settings: dog, MDCK2 cells overexpressing human ABCG2
Outline: (§1)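 MTT viability assay. Compound dilutions in culture medium (3.2 to 1000 µM as prepared). About 2,000 cells per well, 72 h at 37 °C, 5% CO2. Culture medium set as 100% and 10% DMSO as 0% viability. MTT added for 1 h, formazan dissolved in DMSO, absorbance read at 570 nm with 690 nm background. GI50 from nonlinear regression of absorbance vs log concentration; at least three independent experiments, duplicates, mean ± SEM.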

[6] = Growth inhibition of MDCK2 cells after 72 hrs by MTT assay; format: cell-based, Canis lupus familiaris, MDCK-II; settings: dog; outline: as §1
ABCG2 [7] = assay: Therapeutic ratio of GI50 for Growth inhibition of MDCK2 cells over expressing human ABCG2 to IC50 for inhibition of human ABCG2 expressed in MDCK2 cells co-expressing GFP preincubated for 30 mins followed by Hoechst 33342 addition and measured every 60 sec for 120 mins by fluorescence assay; format: toxicity, cell-based; settings: dog, MDCK2 cells overexpressing human ABCG2, probe Hoechst 33342; read-out: TI
ABCG2 [8] = assay: Therapeutic ratio of GI50 for Growth inhibition of MDCK2 cells over expressing human ABCG2 to IC50 for inhibition of human ABCG2 expressed in MDCK2 cells co-expressing GFP preincubated for 15 mins followed by pheophorbideA addition and measured after 2 hrs by flow cytometric analysis; format: toxicity, cell-based; settings: dog, MDCK2 cells overexpressing human ABCG2, probe pheophorbide A; read-out: TI
MDCK-II [9] = assay: Cytotoxicity against MDCK2 cells over expressing human ABCG2 at 10 uM assessed as reduction in cell viability after 72 hrs by MTT assay; format: ADME, cell-based, Canis lupus familiaris; settings: dog
Outline: (§2)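 Single-concentration screen at 10 µM in MDCK II BCRP and parental MDCK II cells. MTT assay, 72 h at 37 °C, 5% CO2. Viability referenced to culture medium (100%) and 10% DMSO (0%). Mean ± SEM of at least three independent experiments with duplicates.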

MDCK-II [10] = assay: Cytotoxicity against MDCK2 cells assessed as reduction in cell viability at 10 uM after 72 hrs by MTT assay; format: cell-based, Canis lupus familiaris; settings: dog; outline: as §2
[11] = target: T3, ATP-dependent translocase ABCB1 (Homo sapiens, UniProt P08183); assay: Inhibition of human ABCB1 expressed in A2780/ADR cells preincubated for 30 mins followed by calcein AM addition and measured every 60 secs for 60 mins by fluorescence assay; format: cell-based
T3 sequence (P08183 whole entry): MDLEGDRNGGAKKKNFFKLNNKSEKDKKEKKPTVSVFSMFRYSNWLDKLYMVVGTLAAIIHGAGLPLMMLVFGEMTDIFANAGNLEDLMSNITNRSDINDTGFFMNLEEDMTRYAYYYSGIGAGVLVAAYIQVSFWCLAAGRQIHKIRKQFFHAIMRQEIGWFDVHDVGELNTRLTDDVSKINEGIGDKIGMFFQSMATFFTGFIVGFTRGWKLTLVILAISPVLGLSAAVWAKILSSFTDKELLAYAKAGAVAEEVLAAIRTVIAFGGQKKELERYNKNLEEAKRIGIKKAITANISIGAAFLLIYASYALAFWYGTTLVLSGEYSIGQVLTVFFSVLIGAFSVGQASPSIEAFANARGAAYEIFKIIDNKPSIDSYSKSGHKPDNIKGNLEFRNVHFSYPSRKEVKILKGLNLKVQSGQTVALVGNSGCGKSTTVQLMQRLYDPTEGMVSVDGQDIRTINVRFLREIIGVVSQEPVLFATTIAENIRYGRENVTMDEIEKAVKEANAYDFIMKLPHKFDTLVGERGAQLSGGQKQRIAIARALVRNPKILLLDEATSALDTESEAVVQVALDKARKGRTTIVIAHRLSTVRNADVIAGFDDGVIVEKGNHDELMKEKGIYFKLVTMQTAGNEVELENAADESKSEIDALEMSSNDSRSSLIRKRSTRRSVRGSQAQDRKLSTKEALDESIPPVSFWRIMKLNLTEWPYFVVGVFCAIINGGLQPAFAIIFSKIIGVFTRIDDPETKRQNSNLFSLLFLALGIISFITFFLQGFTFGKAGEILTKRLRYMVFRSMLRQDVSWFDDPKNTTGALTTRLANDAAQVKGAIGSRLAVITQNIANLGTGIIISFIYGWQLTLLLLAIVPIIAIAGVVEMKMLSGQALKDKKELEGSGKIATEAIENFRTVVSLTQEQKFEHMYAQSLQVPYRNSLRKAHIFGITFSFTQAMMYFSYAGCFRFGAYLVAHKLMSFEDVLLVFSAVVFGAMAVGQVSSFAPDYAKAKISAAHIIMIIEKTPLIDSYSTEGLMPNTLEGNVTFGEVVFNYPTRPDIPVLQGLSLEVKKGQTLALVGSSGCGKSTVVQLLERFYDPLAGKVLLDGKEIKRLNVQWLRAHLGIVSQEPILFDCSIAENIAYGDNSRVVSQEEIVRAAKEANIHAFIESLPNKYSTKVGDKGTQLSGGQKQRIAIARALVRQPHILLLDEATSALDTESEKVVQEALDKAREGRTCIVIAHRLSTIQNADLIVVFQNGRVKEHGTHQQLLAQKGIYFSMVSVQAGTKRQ
Outline: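 ABCB1 in A2780/ADR cells (kept resistant by one passage in 1 µM doxorubicin every 10 passages). 30,000 cells per well in Krebs-HEPES buffer, preincubated 30 min at 37 °C with inhibitor. Calcein AM added from a 3.125 µM solution. Fluorescence (ex 485, em 520 nm) read every 60 s for 60 min. Initial linear slopes vs log concentration fitted to give IC50.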

[12] = target: T3, ATP-dependent translocase ABCB1; assay: Inhibition of human ABCB1-mediated multidrug resistance in human A2780/ADR cells assessed as potentiation of doxorubicin-induced cytotoxicity by measuring half maximal reversal concentration after 72 hrs by MTT assay; format: cell-based
[13] = target: Multidrug resistance-associated protein 1 (Homo sapiens, UniProt P33527); assay: Inhibition of human ABCC1-mediated multidrug resistance in MDCK2 cells assessed as potentiation of doxorubicin-induced cytotoxicity by measuring half maximal reversal concentration after 72 hrs by MTT assay; format: cell-based; settings: mdck-ii
Multidrug resistance-associated protein 1, sequence (P33527 whole entry): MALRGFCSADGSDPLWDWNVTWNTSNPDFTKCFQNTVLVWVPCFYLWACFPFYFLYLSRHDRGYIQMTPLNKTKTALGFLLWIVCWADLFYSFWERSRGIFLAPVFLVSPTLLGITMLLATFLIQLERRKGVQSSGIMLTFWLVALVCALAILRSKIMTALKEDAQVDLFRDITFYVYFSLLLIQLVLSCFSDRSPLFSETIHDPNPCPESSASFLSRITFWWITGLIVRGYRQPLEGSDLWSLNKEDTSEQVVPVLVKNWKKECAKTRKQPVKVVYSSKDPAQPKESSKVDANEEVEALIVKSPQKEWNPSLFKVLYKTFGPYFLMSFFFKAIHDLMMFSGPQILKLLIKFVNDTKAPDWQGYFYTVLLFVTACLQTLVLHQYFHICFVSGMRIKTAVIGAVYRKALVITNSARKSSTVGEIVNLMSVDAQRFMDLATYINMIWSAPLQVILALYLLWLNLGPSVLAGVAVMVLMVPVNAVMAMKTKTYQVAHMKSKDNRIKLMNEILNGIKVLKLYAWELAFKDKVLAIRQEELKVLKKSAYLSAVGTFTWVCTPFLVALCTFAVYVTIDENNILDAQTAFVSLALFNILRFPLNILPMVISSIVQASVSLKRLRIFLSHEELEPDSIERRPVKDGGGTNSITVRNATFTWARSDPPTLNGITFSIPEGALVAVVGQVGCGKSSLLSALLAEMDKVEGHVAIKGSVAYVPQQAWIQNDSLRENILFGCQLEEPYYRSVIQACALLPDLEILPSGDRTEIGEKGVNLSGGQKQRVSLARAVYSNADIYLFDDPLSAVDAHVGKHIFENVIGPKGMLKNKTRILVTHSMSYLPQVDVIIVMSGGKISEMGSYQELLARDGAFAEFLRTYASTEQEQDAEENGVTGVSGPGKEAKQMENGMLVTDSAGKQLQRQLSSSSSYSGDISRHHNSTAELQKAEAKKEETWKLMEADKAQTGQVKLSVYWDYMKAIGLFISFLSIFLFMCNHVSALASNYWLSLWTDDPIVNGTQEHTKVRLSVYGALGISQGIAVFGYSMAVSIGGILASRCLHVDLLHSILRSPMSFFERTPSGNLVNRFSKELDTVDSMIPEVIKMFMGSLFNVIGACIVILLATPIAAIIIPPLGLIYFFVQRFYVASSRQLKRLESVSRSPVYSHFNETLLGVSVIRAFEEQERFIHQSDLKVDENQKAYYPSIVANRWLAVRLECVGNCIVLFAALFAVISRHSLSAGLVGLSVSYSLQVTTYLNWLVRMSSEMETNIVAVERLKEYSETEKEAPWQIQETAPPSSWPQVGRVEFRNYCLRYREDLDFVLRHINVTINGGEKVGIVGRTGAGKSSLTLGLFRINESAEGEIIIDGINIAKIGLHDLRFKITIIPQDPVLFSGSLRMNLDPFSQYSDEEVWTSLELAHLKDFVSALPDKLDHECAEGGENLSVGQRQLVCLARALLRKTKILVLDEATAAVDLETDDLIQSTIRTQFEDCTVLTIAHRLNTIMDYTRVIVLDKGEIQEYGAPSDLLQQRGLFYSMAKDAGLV

Row | SMILES | IC50 [1] [nM] | Emax at 2 h (ABCG2 [2]) [%] | IC50 [3] [nM] | Emax at 2 h (ABCG2 [4]) [%] | IC50 [11] [nM] | GI50 at 72 h [5] [nM] | GI50 at 72 h [6] [nM] | selectivity ratio (ABCG2 [7]) | selectivity ratio at 2 h (ABCG2 [8]) | Activity (MDCK-II [9]) | Activity (MDCK-II [10]) | inhibition (INH) [12] | inhibition (INH) [13]
1 | Cc1cc(Nc2cccc(Br)c2)nc(-c2ccccc2)n1 | 892 | 100 | 386 | 83 | 7140 | – | – | – | – | Non-Toxic | Non-Toxic | Not Active | Not Active
2 | Cc1cc(Nc2cccc(F)c2)nc(-c2ccccc2)n1 | 1110 | 100 | 776 | 100 | – | – | – | – | – | Non-Toxic | Non-Toxic | – | –
3 | Cc1cc(Nc2ccc(F)c([N+](=O)[O-])c2)nc(-c2ccccc2)n1 | 1010 | 100 | 771 | 100 | – | – | – | – | – | Non-Toxic | Non-Toxic | – | –
4 | Cc1cc(Nc2ccc(C#N)c(C(F)(F)F)c2)nc(-c2ccccc2)n1 | 69.3 | 114 | 385 | 92 | – | 9570 | 9890 | 139 | 25 | Toxic | Toxic | – | –
5 | Cc1cc(Nc2ccc(F)c(C#N)c2)nc(-c2ccccc2)n1 | 307 | 100 | 86.1 | 59 | – | 96700 | 102000 | 315 | 1120 | Non-Toxic | Non-Toxic | – | –
6 | Cc1cc(Nc2cccc(CO)c2)nc(-c2ccccc2)n1 | 4220 | 100 | 2520 | 100 | – | – | – | – | – | Non-Toxic | Non-Toxic | – | –
7 | Cc1cc(Nc2ccc(CC#N)cc2)nc(-c2ccccc2)n1 | 2500 | 100 | 3620 | 100 | 16000 | – | – | – | – | Non-Toxic | Non-Toxic | – | –
8 | COc1ccc(Nc2cc(C)nc(-c3ccccc3)n2)cc1C(F)(F)F | 598 | 100 | 544 | 83 | 7300 | 8400 | 10100 | 14 | 15 | Toxic | Toxic | Not Active | Not Active
9 | COc1ccc(Nc2cc(C)nc(-c3ccccc3)n2)cc1F | 861 | 100 | 1310 | 100 | 8990 | – | – | – | – | Non-Toxic | Non-Toxic | – | –
10 | Cc1cc(Nc2ccc3c(c2)OCCO3)nc(-c2ccccc2)n1 | 808 | 100 | 1630 | 100 | 13100 | – | – | – | – | Non-Toxic | Non-Toxic | – | –
11 | C[S+](C)[O-] [DIMETHYL SULFOXIDE] | – | – | – | – | – | 137000 | 123000 | – | – | – | – | – | –
12 | Cc1cc(Nc2cccc(Cl)c2)nc(-c2ccccc2)n1 | 811 | 100 | 1000 | 100 | 5920 | – | – | – | – | Non-Toxic | Non-Toxic | Not Active | Not Active

Continued, in another order:

Row | IC50 [1] [nM] | Emax at 2 h (ABCG2 [2]) [%] | IC50 [3] [nM] | Emax at 2 h (ABCG2 [4]) [%] | IC50 [11] [nM] | SMILES | GI50 at 72 h [5] [nM] | GI50 at 72 h [6] [nM] | selectivity ratio (ABCG2 [7]) | selectivity ratio at 2 h (ABCG2 [8]) | Activity (MDCK-II [9]) | Activity (MDCK-II [10]) | inhibition (INH) [12] | inhibition (INH) [13]
13 | 119 | 90 | 59.4 | 40 | – | Cc1cc(Nc2ccc(C#N)c(Br)c2)nc(-c2ccccc2)n1 | 145000 | 188000 | 1220 | 2440 | Non-Toxic | Non-Toxic | – | –
14 | 52.2 | 79 | 156 | 67 | 11200 | Cc1cc(Nc2ccc([N+](=O)[O-])cc2)nc(-c2ccccc2)n1 | 17000 | 16700 | 327 | 111 | Non-Toxic | Non-Toxic | – | –
15 | 58.9 | 76 | 228 | 86 | – | Cc1cc(Nc2ccc([N+](=O)[O-])c(Cl)c2)nc(-c2ccccc2)n1 | – | – | – | – | Non-Toxic | Non-Toxic | – | –
16 | 253 | 105 | 416 | 101 | 17700 | Cc1cc(Nc2ccc3c(c2)C(=O)NC3=O)nc(-c2ccccc2)n1 | – | – | – | – | Non-Toxic | Non-Toxic | – | –
17 | 253 | 74 | 516 | 59 | – | Cc1cc(Nc2cccc(O)c2)nc(-c2ccccc2)n1 | – | – | – | – | Non-Toxic | Non-Toxic | – | –
18 | 188 | 117 | 548 | 100 | – | Cc1cc(Nc2ccc(C#N)c(C#N)c2)nc(-c2ccccc2)n1 | – | – | – | – | Non-Toxic | Non-Toxic | – | –
19 | 280 | 100 | 328 | 53 | 5030 | COc1cc(Nc2cc(C)nc(-c3ccccc3)n2)ccc1Br | – | – | – | – | Non-Toxic | Non-Toxic | Not Active | Not Active
20 | 130 | 80 | 146 | 68 | – | Cc1cc(Nc2cccc([N+](=O)[O-])c2)nc(-c2ccccc2)n1 | – | – | – | – | Non-Toxic | Non-Toxic | – | –
21 | 271 | 96 | 503 | 100 | 13400 | COc1cccc(Nc2cc(C)nc(-c3ccccc3)n2)c1 | – | – | – | – | Non-Toxic | Non-Toxic | – | –

From ChEMBL document CHEMBL4725354 (J Med Chem, 2020)
